Test results reported in ChEMBL document CHEMBL3593179, “Benzoic acid derivatives with improved antifungal activity: Design, synthesis, structure-activity relationship (SAR) and CYP53 docking studies” (2015).
The source made the active and inactive calls. The rule behind the calls is not given here.

Assays:
[1] = system: Curvularia lunata; assay: Antifungal activity against Cochliobolus lunatus strain MUCL 38696 at 100 uM by growth based assay; type: functional, organism-based
Method in brief: (§1)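 Mycelial discs cut from 5-day-old cultures were placed centrally on MEA (Blakeslee's formula) agar plates containing inhibitor at 0.1 mM final concentration or solvent control. Plates were incubated at 28°C and growth was scored daily. Radial growth rate (RGR) and initial growth inhibition (IGI) were derived and expressed as percent of the matching solvent control. Each compound was tested in triplicate.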

[2] = system: Aspergillus niger; assay: Antifungal activity against Aspergillus niger N402 cspA1 at 100 uM by growth based assay; type: functional; method in brief: as §1
[3] = system: Pleurotus ostreatus; assay: Antifungal activity against Pleurotus ostreatus Plo5 at 100 uM by growth based assay; type: functional; method in brief: as §1

Row | SMILES | inhibition [1] | also measured
1 | Cc1ccc(C)n1-c1ccc(C(=O)O)cc1 | inactive | –
2 | O=C(O)c1ccc(-c2ccc(Cl)c(F)c2)cc1 | Active | inhibition at 100 µM [2]: 30%; inhibition at 100 µM [3]: 75%
3 | Cc1cc(C=O)c(C)n1-c1ccc(C(=O)O)cc1 | inactive | –
4 | O=C(O)c1ccc(F)cc1 | inactive | –
5 | O=C(O)c1ncc(N2CCCC2)cc1Cl | inactive | –
6 | O=C(O)c1ccc(CN2CCCC2)cc1 | inactive | –
7 | O=C(O)c1ccc2ccccc2c1 | inactive | –
8 | Cc1cc(C(=O)O)ccc1-n1c(C)ccc1C | inactive | –
9 | O=C(O)c1ccc(N2CCCC2)nc1 | inactive | –
10 | CC(=O)c1cc(C)n(-c2ccc(C(=O)O)cc2)c1C | inactive | –
11 | Cc1cc(C)n(-c2ccc(C(=O)O)cc2)n1 | inactive | –
12 | Cc1ccn(-c2ccc(C(=O)O)c(Cl)c2)n1 | inactive | –
13 | Cn1ccc(-c2ccc(C(=O)O)cc2)n1 | inactive | –
14 | O=C(O)c1ccc(-c2cccs2)cc1 | Active | inhibition [2]: Active; inhibition [3]: Active
15 | O=C(O)c1ccc(-c2ccc(F)cc2)cc1 | Active | inhibition [2]: Active; inhibition at 100 µM [3]: 75%
16 | O=C(O)c1ccc(N2CCCCC2)cc1Cl | inactive | –

Row | SMILES | inhibition [1] | also measured
17 | O=C(O)c1ccc(-c2cccc(F)c2)cc1 | Active | inhibition [2]: Active
18 | Cc1cc(C(=O)O)ccc1-n1cccc1 | – | inhibition [3]: inactive
19 | O=C(O)c1ccc(-c2ccc(Cl)c(Cl)c2)cc1 | – | inhibition [2]: inactive
20 | O=C(O)c1ccc(-c2ccsc2)cc1 | Active | inhibition at 100 µM [3]: 75%
21 | O=C(O)c1ccc(-c2ccc(Cl)cc2)cc1 | – | inhibition [2]: inactive
22 | O=C(O)c1ccc(-c2cc(F)c(F)cc2F)cc1 | Active | inhibition [2]: Active
23 | O=C(O)c1ccc(C2CCCCC2)cc1 | inactive | –
24 | O=C(O)c1ccc(N2CCCC2=O)cc1 | inactive | –
25 | O=C(O)c1ccc(-n2cccc2)cc1 | Active | inhibition [2]: Active; inhibition [3]: inactive
26 | O=C(O)c1ccc(C(=O)O)cc1 | inactive | –
27 | O=C(O)c1ccc(N2CCCC2)cc1 | inactive | –
28 | Cc1cc(C)n(-c2ccc(S(=O)(=O)O)cc2)n1 | inactive | –
29 | O=C(O)c1ccc(-c2ccc(C(=O)O)cc2)cc1 | inactive | –
30 | O=S(=O)(O)c1cc[n+](-c2ccc(Cl)cc2)cc1 | inactive | –
31 | O=C(O)c1ccc(N2CCCC2)cc1Cl | inactive | inhibition [2]: Active
32 | CC1CCN(c2ccc(C(=O)O)cc2)CC1 | Active | –
